Here are results for 21 compounds from ChEMBL document CHEMBL1156727, “Synthesis and evaluation of curcumin analogues as potential thioredoxin reductase inhibitors” (Bioorg Med Chem, 2008).

The structures appear in SMILES notation. Activity calls are given as the source filed them. The calls are words filed in the database; no cut-off is given here.

The nature of experiment [1]: Inhibition of TrxR preincuabatd for 4 mins.
In experiment [2] the test system is A549. As to the kind of experiment: Cytotoxicity against TrxR overexpressing human A549 cells after 48 hrs by MTT assay. The class given is functional. In a few lines:
(§1)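 Cells grown in RPMI 1640 with 10% fetal calf serum, penicillin/streptomycin and 2 mM L-glutamine at 37 °C under 5% CO2. Seeded 1×10⁴/well and left overnight, then exposed 48 h to 0–100 µM. MTT was added for 4 h at 37 °C and formazan dissolved in DMSO, read at 570 nm. Run in quadruplicate; GC50 is the concentration giving 50% of control viability.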
A general note: Tetrazolium dyes change colour on reduction, which living cells bring about.

In another experiment the test system is HepG2. As to the kind of experiment: Cytotoxicity against TrxR overexpressing human HepG2 cells after 48 hrs by MTT assay. The class given is functional. In a few lines:
as §1

For experiment [3], the system named is A549. As to the kind of experiment: Cytotoxicity against TrxR overexpressing human cis-diammine-dichloroplatinum (II)-resistant A549 cells after 48 hrs by MTT assay. The class given is functional. In a few lines: as §1
Experiment [4] can be described thus: Inhibition of TrxR preincuabatd for 2 hrs.
A further experiment relates to MCF7. As to the kind of experiment: Cytotoxicity against TrxR overexpressing human doxorubicin-resistant MCF7 cells after 48 hrs by MTT assay. The class given is functional. In a few lines:
as §1

Experiment [5] concerns the target T1, Thioredoxin reductase (Homo sapiens) (UniProt Q16881+Q9NNW7+Q86VQ6). As to the kind of experiment: Inhibition of TrxR in human HeLa cells at 50 uM after 12 hrs by insulin reduction assay. The class given is cell-based. In a few lines:
(§2)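 Cells (1.5×10⁶) in RPMI 1640 were exposed 12 h; controls got <1% DMSO. Cells were trypsinized and lysed in Tris pH 7.4/Triton/deoxycholate/SDS buffer with protease inhibitors, then spun at 16,000g. Lysate was incubated 30 min at 37 °C with 2.5 mg/ml bovine insulin, NADPH and Trx in HEPES/EDTA pH 7.4. The reaction was stopped with guanidine-HCl/DTNB and read at A412. A no-Trx mixture served as background; activity is % of control, n≥3.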

The nature of experiment [6]: Inhibition of TrxR preincuabatd for 2 hrs followed by ultrafiltration.
Experiment [7] addresses T1, Thioredoxin reductase (Homo sapiens). As to the kind of experiment: Inhibition of TrxR in human MCF7 cells at 50 uM after 12 hrs by insulin reduction assay. The class given is cell-based. In a few lines:
as §2

As for `COc1cc(/C=C2\CCC/C(=C\c3ccc(O)cc3)C2=O)ccc1O`, the IC50 (as a rule, the midpoint of a concentration-inhibition curve) in experiment [1] came out at 5.1 µM. Moreover, the GC50 in the experiment with A549 [2] is >100 µM.
In turn, `COc1cc(/C=C/C(=O)/C=C(O)/C=C/c2ccc(CO)o2)cc(OC)c1OC` yielded a 50% inhibitory concentration (IC50) in [1] of 2 µM. The GC50 in the experiment on A549 [2] and with HepG2 was >100 µM in each case.
For `O=C(/C=C/c1ccc(O)cc1)CC(=O)/C=C/c1ccc(O)cc1` [BISDEMETHOXYCURCUMIN], the IC50 in [1] was > 100 µM.
For `O=C(/C=C(O)/C=C/c1ccc(CO)o1)/C=C/c1ccccc1`, in [1], the midpoint of inhibition, the IC50, lay at 1.3 µM. Also, the GC50 with HepG2 was >100 µM.
Consider `COc1cc(/C=C/C(=O)CC(=O)/C=C/c2ccc(O)c(OC)c2)ccc1O` [CURCUMIN], for which the IC50 in [1] is 38.3 µM; in [4], 4.2 µM. Further, the values for the GC50 in the experiment on A549 [2] and in the experiment on A549 [3] were 18.2 µM and 73 µM, respectively.
As for `O=C(/C=C(O)/C=C/c1ccco1)/C=C/c1ccco1`, the GC50 in the experiment with MCF7 stood at 33.6 µM; with A549 [2] it was 66.4 µM. The same compound gave an IC50 in [1] of 1.6 µM.
Turning to `O=C(/C=C(O)/C=C/c1ccccc1)/C=C/c1ccccc1`, in experiment [1], the IC50 is > 100 µM.
Same read-out and setting: next, `COc1cc(/C=C2\CCC/C(=C\c3ccc(O)cc3)C2=O)cc(OC)c1OC`: 24.9 µM; `COc1cc(/C=C/C(O)=C/C(=O)/C=C/c2ccc(O)cc2)ccc1O` [DEMETHOXYCURCUMIN]: 20 µM.
Take `COc1cc(/C=C/C(=O)/C=C(O)/C=C/c2ccc(C)o2)ccc1O`: the half-maximal inhibitory concentration (IC50) in [1] turned out to be 0.5 µM. The GC50 in the experiment with A549 [2] is >100 µM; in the experiment with A549 [3], 39.4 µM.
Take `COc1ccc(/C=C/C(=O)/C=C(O)/C=C/c2ccc(OC)cc2)cc1`: the GC50 with MCF7 and with A549 [3] was >100 µM each time. Moreover, the IC50 in [1] is > 100 µM.
For `COc1ccc(/C=C/C(=O)/C=C(O)/C=C/c2ccc(CO)o2)cc1`, the GC50 with MCF7 was 10 µM; with A549 [3], 12.1 µM; in the experiment with HepG2, >100 µM. Further, in [1], half-maximal inhibition (IC50) required 0.8 µM.
For the compound `O=C(/C=C(O)/C=C/c1ccc(O)cc1)/C=C/c1ccccc1`, the IC50 in experiment [1] was determined as 23.3 µM. This compound came in with a GC50 in the experiment on A549 [2] of 41.3 µM.
In [1], `O=C(/C=C(O)/C=C/c1cccs1)/C=C/c1ccc(O)cc1` registered an IC50 of 20 µM.
In the case of `COc1cc(/C=C/C(=O)/C=C(O)/C=C/c2ccc(O)cc2)cc(OC)c1OC`, in experiment [1], inhibition was half-maximal at 13.8 µM (IC50). The same compound had a GC50 in the experiment with A549 [2] of 60.1 µM.
In the case of `COc1cc(/C=C/C(O)=C/C(=O)/C=C/c2ccc(CO)o2)ccc1O`, the GC50 in the experiment on MCF7 is 10.6 µM; in the experiment on A549 [2], >100 µM; in the experiment with A549 [3] it was 35.8 µM; with HepG2, >100 µM. For the same compound, half-maximal inhibition in experiment [1] (IC50) was put at 1 µM.
Consider `O=C(/C=C(O)/C=C/c1ccc(O)cc1)/C=C/c1ccccc1Br`, for which, in experiment [1], the IC50 was 50 µM.
Regarding `Cc1ccc(/C=C/C(=O)/C=C(O)/C=C/c2ccc(C)o2)o1`, the outcome in [5], in experiment [6] and in [7] was Active. Besides, the GC50 with MCF7 was 48.5 µM; in the experiment with A549 [2], 52.9 µM; in the experiment on A549 [3], 59.6 µM; with HepG2 it was >100 µM. In addition, in [1], the 50% inhibitory concentration (IC50) worked out at 0.3 µM.
With `COc1cc(/C=C/C(O)=C/C(=O)/C=C/c2ccccc2)ccc1O`, half-maximal inhibition in experiment [1] (IC50) was put at 57 µM.
The compound `CN(C)c1ccc(/C=C/C(=O)/C=C(O)/C=C/c2ccc(CO)o2)cc1` registered an IC50 in experiment [1] of 62.2 µM. Moreover, in the experiment on HepG2, the GC50 is >100 µM.
On to `COc1ccc(/C=C/C(=O)/C=C(O)/C=C/c2ccc(OC)c(OC)c2)cc1OC` [DIMETHYLCURCUMIN], for which the IC50 in [1] was > 100 µM.
